Measured values taken from ChEMBL document CHEMBL4765386, “Discovery of tertiary amide derivatives incorporating benzothiazole moiety as anti-gastric cancer agents in vitro via inhibiting tubulin polymerization and activating the Hippo signaling pathway” (Eur J Med Chem, 2020).
Active and inactive are the calls of the source. The calls are words filed in the database; no cut-off is given here.

Key:
MGC-803 [1] = assay: Activation of Hippo signaling pathway in human […] cells assessed as downregulation of TEAD at 20 to 60 nM incubated for 48 hrs by Western blot analysis; type: cell-based; settings: filed as activator, dose 20-60 nM
Procedure, shortened: (§1)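 Western blot on gastric cancer cells exposed to compound or DMSO at 20, 40 and 60 nM for 48 h. Cells were lysed, then the denatured lysates were separated by SDS-PAGE and transferred to PVDF. Membranes were blocked and probed with primary and then secondary antibodies. Hippo pathway proteins were detected.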

MGC-803 [2] = assay: Induction of apoptosis in human MGC-803 cells assessed as downregulation of c-IAP1 at 20 to 60 nM incubated for 48 hrs by Western blot analysis; type: functional, cell-based; settings: dose 20-60 nM
Procedure, shortened: (§2)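 Western blot on MGC-803 and SGC-7901 cells given 20, 40 and 60 nM compound or DMSO for 48 h. Denatured lysates were run on SDS-PAGE and transferred to PVDF, then probed with primary and secondary antibodies to detect apoptosis-related proteins.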

SGC-7901 [3] = assay: Displacement of EBI from beta-tubulin in human SGC-7901 cells assessed as reduction in tubulin adduct formation incubated for 2 hrs followed by EBI addition and measured after 2 hrs by Western blot analysis; type: cell-based; settings: dose 0.25-2.5 µM, time 4.0 hrs
Procedure, shortened: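 EBI competition assay. […] EBI was then added at […] as printed for another 2 h. Harvested cells were immunoblotted with anti-β-tubulin antibody to detect β-tubulin and the alkylated β-tubulin adduct.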

MGC-803 [4] = assay: Induction of apoptosis in human MGC-803 cells assessed as early apoptotic cells at 60 nM incubated for 48 hrs by annexin V-FITC and PI staining based flow cytometry analysis (reference value: 2.9 %); type: functional
SGC-7901 [5] = assay: Induction of cell cycle arrest in human SGC-7901 cells assessed as increase in G2/M phase accumulation incubated for 24 hrs by PI staining based flow cytometry analysis; type: functional; settings: dose 20-60 nM
Procedure, shortened: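 Cells in RPMI-1640/10% FBS at 37 °C, 5% CO2, exposed to 20, 40 and 60 nM for 24 h before flow cytometric cell-cycle distribution analysis.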

SGC-7901 [6] = assay: Induction of apoptosis in human SGC-7901 cells assessed as late apoptotic cells at 40 nM incubated for 48 hrs by annexin V-FITC and PI staining based flow cytometry analysis (reference value: 2.4 %); type: functional
SGC-7901 [7] = assay: Induction of apoptosis in human SGC-7901 cells assessed as early apoptotic cells at 60 nM incubated for 48 hrs by annexin V-FITC and PI staining based flow cytometry analysis (reference value: 1.4 %); type: functional
MGC-803 [8] = assay: Induction of apoptosis in human MGC-803 cells assessed as late apoptotic cells at 40 nM incubated for 48 hrs by annexin V-FITC and PI staining based flow cytometry analysis (reference value: 4.1 %); type: functional
SGC-7901 [9] = assay: Induction of apoptosis in human SGC-7901 cells assessed as increase in PARP cleavage at 20 to 60 nM incubated for 48 hrs by Western blot analysis; type: functional, cell-based; settings: dose 20-60 nM
Procedure, shortened: (§3)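 Cells grown in RPMI-1640 with 10% FBS, penicillin/streptomycin at 37 °C, 5% CO2. Exposure to 20, 40 or 60 nM for 48 h alongside DMSO control. Lysates denatured, resolved by SDS-PAGE, transferred to PVDF, blocked, then probed with primary and secondary antibodies.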

MGC-803 [10] = assay: Induction of apoptosis in human MGC-803 cells assessed as downregulation of Mcl-1 at 20 to 60 nM incubated for 48 hrs by Western blot analysis; type: functional, cell-based; settings: dose 20-60 nM; procedure, shortened: as §2
MGC-803 [11] = assay: Induction of cell cycle arrest in human MGC-803 cells assessed as upregulation of Histone-H3 Ser10 at 20 to 60 nM incubated for 48 hrs by Western blot analysis; type: functional, cell-based; settings: dose 20-60 nM; procedure, shortened: as §3
MGC-803 [12] = assay: Induction of apoptosis in human MGC-803 cells assessed as early apoptotic cells at 20 nM incubated for 48 hrs by annexin V-FITC and PI staining based flow cytometry analysis (reference value: 2.9 %); type: functional
SGC-7901 [13] = assay: Induction of apoptosis in human SGC-7901 cells assessed as fragmentation of cells at 20 to 60 nM; type: functional, cell-based; settings: dose 20-60 nM
Procedure, shortened: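 Gastric cancer cells in RPMI-1640/10% FBS at 37 °C, 5% CO2, exposed to 20, 40 and 60 nM for 48 h; nuclear morphology (condensation, fragmentation) inspected after staining.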

[14] = Inhibition of pig brain tubulin polymerization in presence of GTP by spectrophotometric method; design: species or system Sus scrofa
Procedure, shortened: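 Tubulin purified from pig brain by three temperature-dependent assembly/disassembly cycles in PIPES pH 6.5 (100 mM), 1.0 mM MgSO4, 2.0 mM EGTA, 1.0 mM GTP, 1.0 mM 2-mercaptoethanol, then phosphocellulose chromatography. Protein mixed with compound in PEM buffer with 1 mM GTP and 5% glycerol.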

SGC-7901 [15] = assay: Induction of cell cycle arrest in human SGC-7901 cells assessed as downregulation of CDK1 at 20 to 60 nM incubated for 48 hrs by Western blot analysis; type: functional, cell-based; settings: dose 20-60 nM; procedure, shortened: as §3
MGC-803 [16] = assay: Induction of apoptosis in human MGC-803 cells assessed as upregulation of DR5 at 20 to 60 nM incubated for 48 hrs by Western blot analysis; type: functional, cell-based; settings: dose 20-60 nM; procedure, shortened: as §2
SGC-7901 [17] = assay: Inhibition of colony formation in human SGC-7901 cells at 20 to 60 nM incubated for 7 days by crystal violet staining based assay; type: functional, cell-based; settings: dose 20-60 nM, time 7.0 day
Procedure, shortened: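 Cells maintained in RPMI-1640 with 10% FBS at 37 °C, 5% CO2; incubated with 20, 40 and 60 nM for 7 days before colony counting.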

SGC-7901 [18] = assay: Activation of Hippo signaling pathway in human SGC-7901 cells assessed as increase in MST1/2 phosphorylation at 20 to 60 nM incubated for 48 hrs by Western blot analysis; type: cell-based; settings: filed as activator, dose 20-60 nM; procedure, shortened: as §1
SGC-7901 [19] = assay: Induction of apoptosis in human SGC-7901 cells assessed as early apoptotic cells at 20 nM incubated for 48 hrs by annexin V-FITC and PI staining based flow cytometry analysis (reference value: 1.4 %); type: functional
SGC-7901 [20] = assay: Induction of apoptosis in human SGC-7901 cells assessed as increase in caspase-9 cleavage at 20 to 60 nM incubated for 48 hrs by Western blot analysis; type: functional, cell-based; settings: dose 20-60 nM; procedure, shortened: as §3
SGC-7901 [21] = assay: Induction of apoptosis in human SGC-7901 cells assessed as upregulation of t-Bid at 20 to 60 nM incubated for 48 hrs by Western blot analysis; type: functional, cell-based; settings: dose 20-60 nM; procedure, shortened: as §3
SGC-7901 [22] = assay: Induction of apoptosis in human SGC-7901 cells assessed as downregulation of Mcl-1 at 20 to 60 nM incubated for 48 hrs by Western blot analysis; type: functional, cell-based; settings: dose 20-60 nM; procedure, shortened: as §2
MGC-803 [23] = assay: Induction of cell cycle arrest in human MGC-803 cells assessed as downregulation of CDK1 at 20 to 60 nM incubated for 48 hrs by Western blot analysis; type: functional, cell-based; settings: dose 20-60 nM; procedure, shortened: as §3
MGC-803 [24] = assay: Induction of apoptosis in human MGC-803 cells assessed as downregulation of c-IAP2 at 20 to 60 nM incubated for 48 hrs by Western blot analysis; type: functional, cell-based; settings: dose 20-60 nM; procedure, shortened: as §2
SGC-7901 [25] = assay: Induction of apoptosis in human SGC-7901 cells assessed as downregulation of Bcl-xl at 20 to 60 nM incubated for 48 hrs by Western blot analysis; type: functional, cell-based; settings: dose 20-60 nM; procedure, shortened: as §2
MGC-803 [26] = assay: Induction of apoptosis in human MGC-803 cells assessed as increase in caspase-9 cleavage at 20 to 60 nM incubated for 48 hrs by Western blot analysis; type: functional, cell-based; settings: dose 20-60 nM; procedure, shortened: as §2

IC50 [14]: 1900 nM
SMILES: COc1ccc(CN(C(=O)CSc2nc3ccccc3s2)c2cc(OC)c(OC)c(OC)c2)cc1O
Activity (MGC-803 [1]): Active
Activity (MGC-803 [2]): Active
inhibition (SGC-7901 [3]): Dose-dependent effect
Activity (MGC-803 [4]): 43%
Activity (SGC-7901 [5]): Dose-dependent effect
Activity (SGC-7901 [6]): 6.8%
Activity (SGC-7901 [7]): 19.1%
Activity (MGC-803 [8]): 10.1%
Activity (SGC-7901 [9]): Active
Activity (MGC-803 [10]): Active
Activity (MGC-803 [11]): Active
Activity (MGC-803 [12]): 4.4%
Activity (SGC-7901 [13]): Active
Activity (SGC-7901 [15]): Active
Activity (MGC-803 [16]): Active
Activity (SGC-7901 [17]): Active
Activity (SGC-7901 [18]): Active
Activity (SGC-7901 [19]): 4.2%
Activity (SGC-7901 [20]): Active
Activity (SGC-7901 [21]): Active
Activity (SGC-7901 [22]): Active
Activity (MGC-803 [23]): Active
Activity (MGC-803 [24]): Active
Activity (SGC-7901 [25]): Active
Activity (MGC-803 [26]): Active
